Legend:
HBV replication = HBV replication assay in HepG2.2.15.7 cells; format: cell-based, hepatitis B virus; conditions: six days, ETV 1 μM, CsA and its derivatives 8 μM
Summary of the method: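 HepG2.2.15.7 cells support HBV replication but not entry. They were treated for six days with test compound (8 μM), entecavir 1 μM as positive control, or DMSO 0.16%. HBV DNA released into the culture supernatant was then quantified by real-time PCR.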

HBV (genotype D) = experiment: HBV infection assay in HepG2-hNTCP-C4 cells; format: cell-based, hepatitis B virus; conditions: same concentration conditions (40 and 100 μM)
Summary of the method: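 HepG2-hNTCP-C4 cells were inoculated with genotype D HBV from Hep38.7-Tet culture supernatant at 6000 GEq/cell in 4% PEG8000. Test compound (8 μM), preS1 peptide (100 nM) or DMSO 0.16% was present for 16 h. Cells were washed and cultured 12 more days without compound. On day 13, supernatant HBs was measured by ELISA and intracellular HBc by immunofluorescence with image quantification. MTT viability was run in parallel.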

NTCP = biological target: T1, NTCP (Homo sapiens, UniProt Q14973); experiment: NTCP transporter assay; format: cell-based; conditions: HepG2-hNTCP-C4 cells, sulfobromophthalein 40 and 100 μM
T1 sequence (Q14973 1-349): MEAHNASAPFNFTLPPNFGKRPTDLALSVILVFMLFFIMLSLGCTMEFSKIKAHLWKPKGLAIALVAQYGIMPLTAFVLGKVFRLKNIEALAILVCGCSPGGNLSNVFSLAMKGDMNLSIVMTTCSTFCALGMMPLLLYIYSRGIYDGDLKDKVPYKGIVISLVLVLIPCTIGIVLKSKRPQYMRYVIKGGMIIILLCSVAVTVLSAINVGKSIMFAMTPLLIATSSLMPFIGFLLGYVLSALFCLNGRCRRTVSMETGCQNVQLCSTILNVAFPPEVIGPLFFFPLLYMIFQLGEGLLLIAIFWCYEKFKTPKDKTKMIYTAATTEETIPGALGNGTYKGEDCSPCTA

SMILES	HBV DNA released into the culture supernatant (HBV replication)	HBV infection (HBV (genotype D))	bile acid uptake in sodium-containing condition (NTCP)
C=C1[C@H](CO)[C@@H](O)C[C@@H]1n1cnc2c(=O)[nH]c(N)nc21 [entecavir]	significantly reduced		
O=C1OC(c2ccc(O)c(S(=O)(=O)O)c2)(c2ccc(O)c(S(=O)(=O)O)c2)c2c(Br)c(Br)c(Br)c(Br)c21 [sulfobromophthalein, Sulfobromophthalein]		did not inhibit HBV infection	impaired the bile acid uptake

Reference: paper PMC7172969 (Journal of Hepatology, 2016)
